Source: paper PMC1316110 (Nucleic Acids Research, 2005)

How the values were obtained:
MtuLigA [1] = biological target: T1, MtuLigA (Mycobacterium tuberculosis, UniProt P9WNV1); assay: Mode of inhibition, Michaelis-Menten / Lineweaver-Burk kinetics; format: biochemical, M.tuberculosis; conditions: read-out: Km for NAD^+; absence of the inhibitor, 10% Me2SO
Method in brief: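 Full-length recombinant MtuLigA (2 ng), 50 mM Tris–HCl pH 8.0, 5 mM DTT, 10 mM MgCl2, 10% Me2SO, 5′-32P-labelled nicked 40 bp duplex at 0.85 µM (saturating), NAD+ 0–50 µM, compound 0–250 or 0–450 µM; 1 h, 25°C. Ligation rate from gel scanning; Michaelis–Menten fit. Ki from apparent Km versus compound concentration. Mode from Lineweaver–Burk linear regression.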

MtuLigA [2] = biological target: T1, MtuLigA; format: biochemical, M.tuberculosis; conditions: read-out: IC50 MtuLigA; 50 µM NAD+, 10% Me2SO, 1 h at 25°C
T4 DNA ligase = biological target: T2, T4 DNA ligase (Enterobacteria phage T4, UniProt P00970); assay: In vitro ligase inhibition assay, 32P-labeled nicked 40 bp DNA substrate; format: biochemical, bacteriophage T4; conditions: read-out: IC50 T4Lig; 66 µM ATP, 10% Me2SO
T2 sequence (P00970 1-487): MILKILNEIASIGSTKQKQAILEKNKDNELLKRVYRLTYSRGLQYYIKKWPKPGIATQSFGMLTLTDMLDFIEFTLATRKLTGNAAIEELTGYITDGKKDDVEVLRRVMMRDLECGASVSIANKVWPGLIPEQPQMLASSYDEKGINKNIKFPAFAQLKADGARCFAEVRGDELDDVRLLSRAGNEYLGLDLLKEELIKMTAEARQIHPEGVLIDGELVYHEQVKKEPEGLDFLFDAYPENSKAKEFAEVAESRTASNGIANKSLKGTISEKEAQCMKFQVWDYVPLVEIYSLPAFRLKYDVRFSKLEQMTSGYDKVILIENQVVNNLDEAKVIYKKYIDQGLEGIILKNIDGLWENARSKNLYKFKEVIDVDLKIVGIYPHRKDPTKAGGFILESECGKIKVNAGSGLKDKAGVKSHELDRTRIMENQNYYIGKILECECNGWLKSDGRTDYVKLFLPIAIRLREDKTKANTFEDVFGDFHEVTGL

Row | Compound | Km (MtuLigA [1]) [µM] | IC50 (MtuLigA [2]) [µM] | IC50 (T4 DNA ligase) [µM]
1 | NC(=O)c1ccc[n+]([C@@H]2O[C@H](COP(=O)([O-])OP(=O)(O)OC[C@H]3O[C@@H](n4cnc5c(N)ncnc54)[C@H](O)[C@@H]3O)[C@@H](O)[C@H]2O)c1 [NAD] | 1.56 | – | –
2 | Chloroquine [Compound 6] | – | 5 ± 0.3 | 3 ± 0.2
3 | Doxorubicin [Compound 7] | – | – | 1600 ± 15
